Screens deposited in PubChem BioAssay by several laboratories.
DNA FID counter = counter-screen for HCV NS3 helicase inhibitors: DNA intercalator displacement. inhibition, % at 7.9 µM. actives 0.17% (n = 290,000). DNA fluorescent intercalator displacement, fluorescence; in the data active means inhibition above about 37%;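 further: higher means more ethidium bromide displaced from hairpin DNA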
TRPC6 activator = activates the mouse TRPC6 cation channel | AID 2550 | Q61143 | actives 0.13% (n = 310,000) | B-score at 10 µM | HEK293-TRPC6 membrane potential dye fluorescence; stronger effect = higher value;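 active means B-score of the integrated fluorescence ratio above library mean plus 3 SD, and starting fluorescence ratio within library mean plus 5 SD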;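 further: higher score means more depolarization so channel activation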
TRPC4 agonist = activators of mouse TRPC4 channel; B-score at 10 µM; Q9QUQ5; HEK293 TRPC4beta/mu-opioid, Fluo4 calcium fluorescence; stronger effect = higher value; actives 0.49% (n = 310,000);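 active means B-score above 5 SD of library B-scores, and initial fluorescence ratio not above library mean plus 5 SD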;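 further: positive B-score marks a calcium rise read as TRPC4 activation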
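Incubation: 45 min room-temperature Fluo4 loading, 110 s read / System: HEK293 cells stably co-expressing mouse TRPC4beta and mu-opioid receptor / Signal: Fluo4 fluorescence, kinetic / Control set: buffer (low) and maximal DAMGO (high) / Measure: integrated baseline-normalised fluorescence ratio, converted to per-well B score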
TRPC6 inh = mouse TRPC6 channel inhibition | Q61143 | HEK293-TRPC6, membrane potential dye, ACh-evoked depolarization; stronger effect = lower value | B-score at 10 µM | actives 1.1% (n = 310,000);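 active means B-score under library mean minus 3 SD, initial fluorescence not abnormally high, positive integrated signal ratio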;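 further: B-score derived from integrated fluorescence ratio over the kinetic read; more negative B-score means stronger inhibition of depolarization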
TRPC4 block = inhibitors of mouse TRPC4 channel | Q9QUQ5 | actives 0.39% (n = 300,000) | B-score at 10 µM | HEK293 TRPC4beta/mu-opioid, DAMGO-evoked Fluo4 calcium flux; stronger effect = lower value;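 active means B-score over 3 SD under the library average, no early fluorescence shift, positive overall ratio signal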
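Material: HEK293 cells with stable TRPC4beta plus mu-opioid receptor expression; probe or stimulus: DAMGO in two steps, submaximal then maximal; technique: Fluo4 calcium fluorescence by kinetic imaging, 5 s 1 Hz baseline; measure: integrated fluorescence ratio relative to baseline, converted to per-well B score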
TRPC4 potent = TRPC4 (mouse) allosteric potentiation | Q9QUQ5 | HEK293 TRPC4beta/mu-opioid, DAMGO EC20, Fluo-4 Ca2+ flux; stronger effect = higher value | B-score at 10 µM | actives 0.42% (n = 310,000);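 active means B-score of calcium response area above 5 SD of library B-scores, with initial fluorescence ratio within 5 SD of library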
Of the large screens only hits and unclear results are named; the others gave an inactive call. This is a sample that favours compounds with a hit; in the whole collection about 2.3% have one here.

CC1CCCN(c2ccc(C(=O)Nc3ccc4c(c3)OCO4)cc2[N+](=O)[O-])C1 (configuration not stated)	none
O=C1c2ccccc2C2(c3cc(C(F)(F)F)cc(C(F)(F)F)c3)NCCN12 (configuration not stated)	TRPC4 block -6
CCCc1cc(=O)oc2cc(OC3CCCCC3=O)ccc12 (configuration not stated)	none
CCOC(=O)c1nn(-c2ccc(C)cc2)c(=O)cc1OCC(=O)Nc1ccc(OC)cc1	none (no result: DNA FID counter)
CC(=O)Nc1ccc(S(=O)(=O)N2CCN(c3nc(NC4CCCC4)c4ccccc4n3)CC2)cc1	none
O=C1/C(=C\c2cccc([N+](=O)[O-])c2O)SC(=S)N1Cc1ccccc1	none
COc1ccc(C(=O)Nc2ncccc2C)cc1S(=O)(=O)N1CCOCC1	none (no result: DNA FID counter)
CC(C)C(=O)Nc1cc2c3c(c1)CCC(=O)N3CCC2	none
CC(C)(C)c1cc(O)c(C(C)(C)C)cc1O	TRPC4 agonist 94 (no result: DNA FID counter)
Cc1cc(-c2csc3ncnc(N4CCN(C)CC4)c23)cc(C)c1C	TRPC4 block -7
CN(C)CCCN(C(=O)c1ccc(S(=O)(=O)N2CCOCC2)cc1)c1nc2ccc(F)cc2s1	TRPC4 agonist 57
O=C(NCc1ccccc1)C(c1ccccc1)N(C(=O)c1csnn1)c1ccccc1 (configuration not stated)	none
O=C(COc1ccc(F)cc1Br)N1CCN(S(=O)(=O)/C=C/c2ccccc2)CC1	TRPC4 potent 12
Cc1cc(/C=C2\SC(=S)NC2=O)c(C)n1-c1ccccc1	none
Clc1ccc(OCCCN2CCCC2)cc1Cl	TRPC4 potent 11
CCOc1cc(/C=C2\C(=N)N3N=CSC3=NC2=O)ccc1OS(=O)(=O)c1ccccc1	TRPC4 block -6
COc1ccc(CN2CCN(C(=O)Cn3ncn4cccc4c3=O)CC2)c(OC)c1OC	none
CCOC(=O)C1CCN(C(c2cc3c(C)ccc(C)c3[nH]c2=O)c2nnnn2C2CCCCC2)CC1 (configuration not stated)	none
Cc1ccc(C2=NC(C(F)(F)F)(C(F)(F)F)c3c(n(-c4ccc(F)cc4)c(=O)[nH]c3=O)N2)cc1	TRPC4 potent 12
CCOc1ccccc1CN1CCC(n2nccc2NC(=O)CCc2ccccc2)CC1	TRPC4 block -7
Cc1ccc(CN(Cc2cc3cccc(C)c3[nH]c2=O)C(=S)NCCCN(C)C)cc1	none
O=C(CS(=O)(=O)Cc1ccccc1)N1CCN(c2ccccc2F)CC1	none
FC(F)(F)c1cccc(Cc2noc(CN3C[C@@H]4CCC[C@H]3C4)n2)c1	none
COCC1CCN(C(=O)C2CCC(=O)N(CCc3cccc(F)c3)C2)CC1 (configuration not stated)	none
CN(CCCC(=O)O)c1ccc(N=Nc2ccc([N+](=O)[O-])cc2)cc1	none (no result: DNA FID counter)
Cc1ccc(C(=O)/C=C/c2cc(Br)cc(Br)c2O)o1	none
COc1ccccc1OCCNC(=O)c1ccc(C)c(S(=O)(=O)N2CCOCC2)c1	none (no result: DNA FID counter)
COc1ccc(Cl)cc1NC(=O)CCNC(=O)Cn1ccc2ccccc2c1=O	none
COc1nc(N=C(N)N)nc2ccc(C)cc12	TRPC4 block -5
COc1ccccc1N1CCN(C(=O)c2cc(C(C)(C)C)oc2C)CC1	none
CCCCC(=O)N1CCN(c2nc3ccc(F)cc3s2)CC1	TRPC4 agonist 78
O=C(CSc1ccc([N+](=O)[O-])cn1)Nc1ccc2c(c1)OCO2	none
COc1ccccc1CNC(=O)C1Cc2cc(S(=O)(=O)N3CCCCC3)ccc2N1C(C)=O (configuration not stated)	none
CC(C)(C(N)=O)N1CCN(c2ncc(C(F)(F)F)cc2Cl)CC1	TRPC4 agonist 61
Cc1nc(S/C(=C/c2ccc(-c3cc(Cl)ccc3C)o2)C(=O)O)n[nH]1	TRPC4 block -6
CCCN(CCC)CCCNC(=O)c1cc2c(-c3ccc(OC)c(OC)c3)nn(C)c2s1	TRPC4 agonist 114
CCOc1ccc(N2C(=O)CC(N3CCN(C4CCc5ccccc5C4)CC3)C2=O)cc1 (configuration not stated)	TRPC4 potent 14
Cc1c(C(=O)c2ccc(Cl)cc2[N+](=O)[O-])c2ccccn2c1CCC#N	TRPC4 potent 14
